This note sets out measurements from ChEMBL document CHEMBL4373648, “Anti-biofilm activity of quinazoline derivatives against Mycobacterium smegmatis” (Medchemcomm, 2019).

Data set [1] has as its system Mycolicibacterium smegmatis. The experiment in a line: Antibiofilm activity against Mycobacterium smegmatis str. MC2 155 ATCC 700084 after 48 hrs by crystal violet staining based […] assay. The class given is functional, organism-based. The note with it: MC2 155 ATCC 700084, 48 h. A digest of the protocol: (§1)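 IC50 is the concentration giving 50% inhibition of biofilm formation relative to an untreated control.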

Data set [2] in a line: Hemolytic activity in sheep RBC at 500 uM incubated for 1 hr under shaking condition by UV-spectrophotometry relative to 1% Triton-X. The note with it: sheep red blood cells (erythrocytes), read-out: Activity. The class given is ADME, cell-based, Ovis aries, Erythrocyte. A digest of the protocol:
(§2)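 Red blood cells were exposed to compound, and hemolysis was expressed as percent lysis relative to 1% Triton-X. The assay served as an antibiotic toxicity screen, and 500 μM was the highest concentration tested.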

A short description of data set [3]: Hemolytic activity in sheep RBC at 200 uM incubated for 1 hr under shaking condition by UV-spectrophotometry relative to 1% Triton-X. The class given is ADME, cell-based, Ovis aries, Erythrocyte. Particulars: sheep red blood cells (erythrocytes), read-out: Activity. A digest of the protocol: as §2
Data set [4] in a line: Hemolytic index, ratio of compound concentration causing hemolysis in sheep RBC to IC50 for antibiofilm activity against Mycobacterium smegmatis str. MC2 155 ATCC 700084. The method in brief: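 Red blood cells were exposed to compound at up to 500 μM, including 200 μM. Lysis was quantified relative to 1% Triton-X. The index was calculated as the hemolysis-causing concentration divided by the biofilm-inhibition IC50.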

Data set [5] relates to Mycolicibacterium smegmatis. Briefly: Toxicity against Mycobacterium smegmatis str. MC2 155 ATCC 700084 at 60 uM assessed as planktonic growth inhibition incubated for 4 to 48 hrs followed by replating on 7H10 plates and measured after 48 hrs by time kill curve assay. Particulars: in vivo. Format: organism-based. The method in brief: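 Planktonic growth curves of bacteria grown with compound at 60 μM were compared with curves from untreated cultures.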

Data set [6] deals with Mycolicibacterium smegmatis. Briefly: Antibiofilm activity against Mycobacterium smegmatis str. MC2 155 ATCC 700084 after 48 hrs by crystal violet staining based spectrophotometric assay. Format: functional, organism-based. The note with it: MC2 155 ATCC 700084, 48 h. The method in brief:
as §1

The structures appear in SMILES notation. pIC50: −log10 of the molar value.

What is called pIC50 is the negative decadic logarithm of the IC50, by convention in mol/L. Lower therefore signals a high IC50. `CCCCCc1ccc(C(=O)Nc2ccc3nc(N)ncc3c2)cc1`: the pIC50 in data set [1] is 4.41. Consider `CCCS(=O)(=O)Nc1ccc2nc(N)ncc2c1`, for which, in data set [1], the pIC50 was 4.44. On the same count and under the same terms, then `CCCCCC(=O)Nc1ccc2nc(N)ncc2c1`, with 4.64. Same read-out and setting: under `CS(=O)(=O)Nc1ccc2nc(N)ncc2c1` stands less than 4.00. `CCCCS(=O)(=O)Nc1ccc2nc(N)ncc2c1` gave a pIC50 in data set [1] of 4.22. Same read-out and setting: then `CCCCCCC(=O)Nc1ccc2nc(N)ncc2c1`, with 4.31; and `Nc1ncc2cc(NC(=O)c3cc(Cl)cc(Cl)c3)ccc2n1`, with 4.38; and `CCCCCCCC(=O)Nc1ccc2nc(N)ncc2c1`, with less than 4.00. Still for that read-out and setting: then `CCS(=O)(=O)Nc1ccc2nc(N)ncc2c1`, with 4.47. Same read-out and setting: then `Nc1ncc2cc(NC(=O)CCl)ccc2n1`, with 4.37; and `CCCCC(=O)Nc1ccc2nc(N)ncc2c1`, with 4.59. `CCCCCCc1ccc(C(=O)Nc2ccc3nc(N)ncc3c2)cc1`: the pIC50 in data set [1] is 4.19. As for `Cl.Nc1ncc2cc(NC(=O)c3ccc(Cl)cc3)ccc2n1`, in data set [2], the hemolysis at 1 h, 500 µM is 24%. Also, the hemolysis at 1 h, 200 µM in data set [3] amounted to 4%. For the same molecule, the HI in data set [4] is more than 33. In data set [5], the Activity entry is “Non-Toxic”. This molecule gave a pIC50 in data set [1] of 4.82. For the molecule `CCCCCCCc1ccc(C(=O)Nc2ccc3nc(N)ncc3c2)cc1`, in data set [2], the hemolysis at 1 h, 500 µM came to 57%. Besides, in data set [3], the hemolysis at 1 h, 200 µM came out at 31%. The molecule also showed a pIC50 in data set [1] of less than 4.00.

`CCC(=O)Nc1ccc2nc(N)ncc2c1` showed a pIC50 in data set [1] of 4.38.

`CCCC(=O)Nc1ccc2nc(N)ncc2c1` showed a pIC50 in data set [1] of 4.43.

On to `Nc1ncc2cc(NC(=O)c3cc(F)cc(F)c3)ccc2n1`, for which, in data set [1], the pIC50 was 4.34. In turn, `Nc1ncc2cc(NC(=O)c3ccc(Br)cc3)ccc2n1` had a pIC50 in data set [1] of 4.36. In data set [1], `CCCCCCCCC(=O)Nc1ccc2nc(N)ncc2c1` showed a pIC50 of less than 4.00. Same read-out and setting: under `Cc1ccc(C(=O)Nc2ccc3nc(N)ncc3c2)cc1` stands 4.72; under `CCCCc1ccc(C(=O)Nc2ccc3nc(N)ncc3c2)cc1`, 4.41. `CCCCCCC(CCCCCC)NC(=O)CCCc1c[nH]c(N)n1` gave a pIC50 in data set [6] of 5.28. `CCc1ccc(C(=O)Nc2ccc3nc(N)ncc3c2)cc1`: the pIC50 in data set [1] was 4.74. Same read-out and setting: under `Nc1ncc2cc(NC(=O)c3ccc(F)cc3)ccc2n1` stands less than 3.70; under `CC(=O)Nc1ccc2nc(N)ncc2c1`, 4.27; under `Nc1ncc2cc(NS(=O)(=O)c3cccs3)ccc2n1`, less than 4.00. In data set [1], `Nc1ncc2cc(NC(=O)C(Cl)(Cl)Cl)ccc2n1` had a pIC50 of 4.30. Still for that read-out and setting: then `CCCCCCS(=O)(=O)Nc1ccc2nc(N)ncc2c1`, with less than 4.00; and `Nc1ncc2cc(NC(=O)c3ccccc3)ccc2n1`, with 4.47. Take `CCCc1ccc(C(=O)Nc2ccc3nc(N)ncc3c2)cc1.Cl`: the hemolysis at 1 h, 500 µM in data set [2] came out at 25%. Also, the hemolysis at 1 h, 200 µM in data set [3] is 14%. Further, the HI in data set [4] is more than 33. Besides, the Activity entry in data set [5] is recorded as “Non-Toxic”. In addition, the pIC50 in data set [1] was 4.80. `Nc1ncc2cc(NC(=O)c3ccc(I)cc3)ccc2n1` had a pIC50 in data set [1] of less than 3.70.
